Data reported in ChEMBL document CHEMBL5260840 (J Med Chem, 2019).
Calls of active or inactive are those of the source. The rule behind the calls is not given here.

What was measured:
[1] = target: T1, von Hippel-Lindau disease tumor suppressor/Bromodomain-containing protein 9 (Homo sapiens) (UniProt Q9H8M2+P40337); test: PROTAC activity at VHL/HiBiT-tagged BRD9 expressed in HEK293 assessed as BRD9 ubiquitination at 1 uM measured upto 60 mins by NanoBRET assay; format: cell-based
[2] = target: T2, von Hippel-Lindau disease tumor suppressor/Bromodomain-containing protein 7 (Homo sapiens) (UniProt Q9NPI1+P40337); test: PROTAC activity at VHL/BRD7 in human Ri-1 cells assessed as remaining BRD7 protein level at 100 nM incubated for 4 hrs by Western blot analysis relative to control; format: cell-based
T2 sequence (P40337 whole entry, looked up): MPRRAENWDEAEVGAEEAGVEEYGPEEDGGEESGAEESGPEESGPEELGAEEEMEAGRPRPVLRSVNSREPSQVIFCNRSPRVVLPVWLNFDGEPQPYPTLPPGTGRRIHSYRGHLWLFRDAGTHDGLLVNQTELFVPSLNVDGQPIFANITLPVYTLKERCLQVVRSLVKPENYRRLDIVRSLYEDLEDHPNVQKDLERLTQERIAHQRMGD
T2 sequence (Q9NPI1 whole entry, looked up): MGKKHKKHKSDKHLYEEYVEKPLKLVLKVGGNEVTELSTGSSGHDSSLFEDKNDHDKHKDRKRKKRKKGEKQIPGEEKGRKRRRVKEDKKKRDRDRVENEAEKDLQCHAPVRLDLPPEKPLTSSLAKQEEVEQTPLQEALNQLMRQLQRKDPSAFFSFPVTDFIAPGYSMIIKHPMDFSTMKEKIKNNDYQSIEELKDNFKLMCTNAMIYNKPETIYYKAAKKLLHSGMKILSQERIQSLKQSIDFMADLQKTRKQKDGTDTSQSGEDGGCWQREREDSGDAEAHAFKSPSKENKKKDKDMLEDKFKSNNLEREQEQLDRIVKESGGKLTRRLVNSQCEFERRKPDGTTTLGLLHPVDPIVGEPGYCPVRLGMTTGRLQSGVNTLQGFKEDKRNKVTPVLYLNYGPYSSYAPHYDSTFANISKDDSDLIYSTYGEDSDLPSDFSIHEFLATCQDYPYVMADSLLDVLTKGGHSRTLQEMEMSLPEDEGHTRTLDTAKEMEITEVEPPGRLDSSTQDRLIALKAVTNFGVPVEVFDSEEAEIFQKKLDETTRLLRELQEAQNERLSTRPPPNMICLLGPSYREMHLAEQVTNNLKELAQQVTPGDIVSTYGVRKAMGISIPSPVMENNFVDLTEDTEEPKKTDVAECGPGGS
In short: (§1)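 Ri-1 cells exposed to compound for the stated time before harvest; BRD9, BRD7 and β-actin measured by Western blot, band intensities quantified and set against DMSO-treated control.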

[3] = target: T1, von Hippel-Lindau disease tumor suppressor/Bromodomain-containing protein 9 (Homo sapiens); test: PROTAC activity at VHL/BRD9 in human Ri-1 cells assessed as remaining BRD9 protein level at 10 nM incubated for 30 mins by Western blot analysis relative to control; format: cell-based; in short: as §1
[4] = target: T2, von Hippel-Lindau disease tumor suppressor/Bromodomain-containing protein 7 (Homo sapiens); test: PROTAC activity at VHL/BRD7 in human Ri-1 cells assessed as remaining BRD7 protein level at 0.1 nM incubated for 8 hrs by Western blot analysis relative to control; format: cell-based
[5] = target: T1, von Hippel-Lindau disease tumor suppressor/Bromodomain-containing protein 9 (Homo sapiens); test: PROTAC activity at VHL/BRD9 in human Ri-1 cells assessed as BRD9 protein degradation in the presence of MLN4924 by Western blot analysis; format: cell-based; in short: as §1
[6] = target: T2, von Hippel-Lindau disease tumor suppressor/Bromodomain-containing protein 7 (Homo sapiens); test: PROTAC activity at VHL/BRD7 in human Ri-1 cells assessed as remaining BRD7 protein level at 1 nM incubated for 2 hrs by Western blot analysis relative to control; format: cell-based
A204 = test: Antiproliferative activity against human A204 cells assessed as inhibition of cell growth incubated for 7 days by CellTiterGlo assay; format: functional, cell-based; conditions: A204, 168 h
[7] = target: T2, von Hippel-Lindau disease tumor suppressor/Bromodomain-containing protein 7 (Homo sapiens); test: PROTAC activity at VHL/BRD7 in human Ri-1 cells assessed as remaining BRD7 protein level at 100 nM incubated for 24 hrs by Western blot analysis relative to control; format: cell-based; in short: as §1
[8] = target: T2, von Hippel-Lindau disease tumor suppressor/Bromodomain-containing protein 7 (Homo sapiens); test: PROTAC activity at VHL/BRD7 in human Ri-1 cells assessed as maximal degradation by Western blot analysis relative to control; format: cell-based
[9] = target: T1, von Hippel-Lindau disease tumor suppressor/Bromodomain-containing protein 9 (Homo sapiens); test: PROTAC activity at VHL/BRD9 in human Ri-1 cells assessed as remaining BRD9 protein level at 100 nM incubated for 2 hrs by Western blot analysis relative to control; format: cell-based; in short: as §1
[10] = target: T1, von Hippel-Lindau disease tumor suppressor/Bromodomain-containing protein 9 (Homo sapiens); test: PROTAC activity at VHL/BRD9 in human Ri-1 cells assessed as remaining BRD9 protein level at 100 nM incubated for 30 mins by Western blot analysis relative to control; format: cell-based; in short: as §1
[11] = target: T1, von Hippel-Lindau disease tumor suppressor/Bromodomain-containing protein 9 (Homo sapiens); test: PROTAC activity at VHL/BRD9 in human Ri-1 cells assessed as remaining BRD9 protein level at 100 nM incubated for 1 hrs by Western blot analysis relative to control; format: cell-based; in short: as §1
[12] = target: T1, von Hippel-Lindau disease tumor suppressor/Bromodomain-containing protein 9 (Homo sapiens); test: PROTAC activity at VHL/BRD9 in human Ri-1 cells assessed as remaining BRD9 protein level at 10 nM incubated for 24 hrs by Western blot analysis relative to control; format: cell-based; in short: as §1
[13] = target: T2, von Hippel-Lindau disease tumor suppressor/Bromodomain-containing protein 7 (Homo sapiens); test: PROTAC activity at VHL/BRD7 in human Ri-1 cells assessed as BRD7 protein degradation at 100 nM pre-incubated for 30 mins with VH298 followed by compound addition and measured after 4 hrs by Western blot analysis; format: cell-based
[14] = target: T1, von Hippel-Lindau disease tumor suppressor/Bromodomain-containing protein 9 (Homo sapiens); test: PROTAC activity at VHL/BRD9 in human Ri-1 cells assessed as remaining BRD9 protein level at 10 nM incubated for 1 hrs by Western blot analysis relative to control; format: cell-based; in short: as §1
[15] = target: T2, von Hippel-Lindau disease tumor suppressor/Bromodomain-containing protein 7 (Homo sapiens); test: PROTAC activity at VHL/BRD7 in human Ri-1 cells assessed as remaining BRD7 protein level at 10 nM incubated for 30 mins by Western blot analysis relative to control; format: cell-based
[16] = target: T2, von Hippel-Lindau disease tumor suppressor/Bromodomain-containing protein 7 (Homo sapiens); test: PROTAC activity at VHL/BRD7 in human Ri-1 cells assessed as remaining BRD7 protein level at 10 nM incubated for 8 hrs by Western blot analysis relative to control; format: cell-based; in short: as §1
[17] = Stability in CD-1 mouse liver microsomes at 0.5 uM measured upto 30 mins in the presence of NADPH; format: ADME, Microsome; conditions: 0.5 h
[18] = target: T2, von Hippel-Lindau disease tumor suppressor/Bromodomain-containing protein 7 (Homo sapiens); test: PROTAC activity at VHL/BRD7 in human Ri-1 cells assessed as remaining BRD7 protein level at 1 nM incubated for 8 hrs by Western blot analysis relative to control; format: cell-based
[19] = target: T2, von Hippel-Lindau disease tumor suppressor/Bromodomain-containing protein 7 (Homo sapiens); test: PROTAC activity at VHL/BRD7 in human Ri-1 cells assessed as BRD7 protein degradation at 100 nM incubated for 4 hrs by MS proteomics analysis; format: cell-based
[20] = Stability in mouse plasma at 10 uM measured upto 180 mins by UPLC-MS/MS analysis; format: ADME, cell-free; conditions: 3 h
[21] = target: T1, von Hippel-Lindau disease tumor suppressor/Bromodomain-containing protein 9 (Homo sapiens); test: PROTAC activity at VHL/BRD9 in human Ri-1 cells assessed as BRD9 protein degradation in the presence of MG132 by Western blot analysis; format: cell-based; in short: as §1
[22] = target: T2, von Hippel-Lindau disease tumor suppressor/Bromodomain-containing protein 7 (Homo sapiens); test: PROTAC activity at VHL/BRD7 in human Ri-1 cells assessed as remaining BRD7 protein level at 10 nM incubated for 2 hrs by Western blot analysis relative to control; format: cell-based
[23] = target: T1, von Hippel-Lindau disease tumor suppressor/Bromodomain-containing protein 9 (Homo sapiens); test: PROTAC activity at VHL/BRD9 in human Ri-1 cells assessed as remaining BRD9 protein level at 100 nM incubated for 4 hrs by Western blot analysis relative to control; format: cell-based; in short: as §1
[24] = target: T2, von Hippel-Lindau disease tumor suppressor/Bromodomain-containing protein 7 (Homo sapiens); test: PROTAC activity at VHL/BRD7 in human Ri-1 cells assessed as remaining BRD7 protein level at 100 nM incubated for 2 hrs by Western blot analysis relative to control; format: cell-based; in short: as §1
[25] = target: T2, von Hippel-Lindau disease tumor suppressor/Bromodomain-containing protein 7 (Homo sapiens); test: PROTAC activity at VHL/BRD7 in human Ri-1 cells assessed as remaining BRD7 protein level at 10 nM incubated for 4 hrs by Western blot analysis relative to control; format: cell-based
[26] = target: T2, von Hippel-Lindau disease tumor suppressor/Bromodomain-containing protein 7 (Homo sapiens); test: PROTAC activity at VHL/BRD7 in human Ri-1 cells assessed as remaining BRD7 protein level at 100 nM incubated for 48 hrs by Western blot analysis relative to control; format: cell-based; in short: as §1
[27] = target: T2, von Hippel-Lindau disease tumor suppressor/Bromodomain-containing protein 7 (Homo sapiens); test: PROTAC activity at VHL/BRD7 in human HeLa cells assessed as remaining BRD7 protein level at 1 uM incubated for 4 hrs by Western blot analysis relative to control; format: cell-based
[28] = Stability in human plasma at 10 uM measured upto 180 mins by UPLC-MS/MS analysis; format: ADME, cell-free; conditions: 3 h
[29] = target: T2, von Hippel-Lindau disease tumor suppressor/Bromodomain-containing protein 7 (Homo sapiens); test: PROTAC activity at VHL/BRD7 in human Ri-1 cells assessed as BRD7 protein degradation in the presence of MG132 by Western blot analysis; format: cell-based
[30] = target: Von Hippel-Lindau disease tumor suppressor/Elongin B/Elongin C (Homo sapiens) (UniProt P40337+Q15370+Q15369); test: Negative co-operative binding affinity to 6His-tagged human VHL/ElonginC/ElonginB expressed in Escherichia coli BL21 (DE3) cells assessed as total gibb's free energy change in the presence of BRD9-BD as complex with compound by ITC analysis
Sequence of Von Hippel-Lindau disease tumor suppressor/Elongin B/Elongin C (Homo sapiens) (P40337 whole entry, looked up): as the sequence (P40337 whole entry, looked up) above
Sequence of Von Hippel-Lindau disease tumor suppressor/Elongin B/Elongin C (Homo sapiens) (Q15369 whole entry, looked up): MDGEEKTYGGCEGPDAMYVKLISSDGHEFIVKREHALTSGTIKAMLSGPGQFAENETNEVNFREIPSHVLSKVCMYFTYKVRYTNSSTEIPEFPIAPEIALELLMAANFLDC
Sequence of Von Hippel-Lindau disease tumor suppressor/Elongin B/Elongin C (Homo sapiens) (Q15370 whole entry, looked up): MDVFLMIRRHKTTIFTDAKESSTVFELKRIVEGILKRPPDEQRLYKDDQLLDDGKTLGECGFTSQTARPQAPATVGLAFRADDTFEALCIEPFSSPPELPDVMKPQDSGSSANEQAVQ

T1 sequence (P40337 whole entry, looked up): as the sequence (P40337 whole entry, looked up) above
T1 sequence (Q9H8M2 whole entry, looked up): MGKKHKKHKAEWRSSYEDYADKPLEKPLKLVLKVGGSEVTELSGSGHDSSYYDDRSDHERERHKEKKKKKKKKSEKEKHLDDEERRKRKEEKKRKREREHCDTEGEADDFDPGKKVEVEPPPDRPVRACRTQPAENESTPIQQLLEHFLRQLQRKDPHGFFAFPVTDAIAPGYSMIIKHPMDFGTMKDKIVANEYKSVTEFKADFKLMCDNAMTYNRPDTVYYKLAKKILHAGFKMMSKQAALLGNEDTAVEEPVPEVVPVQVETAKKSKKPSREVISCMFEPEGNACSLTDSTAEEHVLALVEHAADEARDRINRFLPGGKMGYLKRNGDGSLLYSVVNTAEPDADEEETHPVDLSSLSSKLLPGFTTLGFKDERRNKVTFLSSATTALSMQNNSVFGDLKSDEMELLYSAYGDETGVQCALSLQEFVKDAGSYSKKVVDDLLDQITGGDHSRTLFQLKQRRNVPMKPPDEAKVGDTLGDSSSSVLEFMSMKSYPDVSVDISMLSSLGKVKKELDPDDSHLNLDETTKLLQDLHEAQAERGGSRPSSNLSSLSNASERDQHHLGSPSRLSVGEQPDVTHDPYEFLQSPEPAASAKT

Activity [1]: Active
Activity [2]: 7%
Activity [3]: 50%
Activity [4]: 109%
Activity [5]: inactive
Activity [6]: 92%
Activity [7]: 4%
Emax [8]: > 90%
Activity [9]: 21%
Activity [10]: 48%
Activity [11]: 34%
Activity [12]: 17%
Activity [13]: inactive
Activity [14]: 64%
Activity [15]: 70%
Activity [16]: 33%
Stability [17]: Stable
Activity [18]: 100%
Activity [19]: Active
Stability [20]: Stable
Activity [21]: inactive
Activity [22]: 52%
Activity [23]: 10%
Activity [24]: 8%
Activity [25]: 42%
Activity [26]: 3%
Activity [27]: 10%
Stability [28]: Stable
Activity [29]: inactive
deltaG [30]: -21.7 kcal/mol
SMILES: COc1cc(-c2cn(C)c(=O)c3cnccc23)cc(OC)c1CN1CCN(CCCCCOc2cc(-c3scnc3C)ccc2CNC(=O)[C@@H]2C[C@@H](O)CN2C(=O)[C@@H](NC(=O)C2(F)CC2)C(C)(C)C)CC1
IC50 (A204): 39.8 nM
